We go through one molecule from PMC12667952 (bioRxiv, 2025).

This data set is described as follows: Study 2: in-life plasma and CNS drug exposure study in male C57BL/6 mice. The class given is in vivo, mouse. The following applies: 50 mg/kg i.p., 30 min. Put shortly:
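Contract in-life study in male C57BL/6 mice (22 ± 2 g), acclimated for 3 days. Plasma and brain sampled at 30 and 120 min post-injection. Unbound plasma and brain concentrations calculated.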

For the molecule `CN(C)C1(CNC(=O)c2ccc3c(c2)CCN3C(=O)c2ccccc2)CCOCC1` [RPI-GLYT2–82, 1-benzoyl-N-((4-(dimethylamino)tetrahydro-2H-pyran-4-yl)methyl)indoline-5-carboxamide], the “Cu,b, calculated unbound concentration in brain” value is on record as 597.89 nM.
